Laboratory results published in ChEMBL document CHEMBL4219038, “1-Thiazol-2-yl-N-3-methyl-1H-pyrozole-5-carboxylic acid derivatives as antitumor agents” (Bioorg Med Chem Lett, 2017).

Assays:
[1] = MRT in mouse at 10 mg/kg, po; type: ADME, organism-based; conditions: in vivo
[2] = system: BJAB; test: Antiproliferative activity against human BJAB cells after 4 days; type: functional, cell-based; conditions: Homo sapiens, BJAB, 96 h; read-out: EC50
[3] = Clearance in iv dosed mouse; type: ADME, organism-based; conditions: in vivo
[4] = Tmax in po dosed mouse; type: ADME, organism-based; conditions: in vivo
[5] = system: Mus musculus; test: Ratio of AUC (0 to infinity) in mouse at 2.5 mg/kg, po to Cmax in mouse at 10 mg/kg, po; type: ADME, organism-based; conditions: in vivo
[6] = Cmax in J:Nu mouse plasma at 60 mg/kg, po qd for 7 days followed by 120 mg/kg, po qd for 5 days from day 8 to 13; type: ADME, organism-based; design: dose 60 mg/kg, route oral
Method in brief: (§1)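 J:Nu female mice, N = 4 per group, dosed orally once daily at 10, 30 or 60 mpk in 5% NMP, 10% PEG-400, 15% Solutol, 70% D5W. The 30 and 60 mpk groups were raised to 90 and 120 mpk from day 8 to 13.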

[7] = system: Mus musculus; test: Toxicity in J:Nu mouse assessed as induction of changes in critical clinical parameters at 30 mg/kg, po qd for 7 days followed by 90 mg/kg, po qd for 5 days from day 8 to 13; type: organism-based; conditions: in vivo
Method in brief: (§2)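 In J:Nu female mice (N = 4 per group), dosing was oral once daily at 30 or 60 mg/kg in 5% NMP/10% PEG-400/15% Solutol/70% D5W for 7 days. Doses were then raised to 90 or 120 mg/kg respectively on days 8–13. Clinical signs and body weights were recorded daily. Gross pathology, with spleen and liver weights, was done 48 h after the last dose.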

[8] = system: MIA PaCa-2; test: Antiproliferative activity against human MIAPaCa2 cells; type: functional, cell-based
[9] = Cmax in J:Nu mouse plasma at 10 mg/kg, po qd for 7 days; type: ADME, organism-based; design: dose 10 mg/kg, route oral; method in brief: as §1
[10] = system: Mus musculus; test: Ratio of Cmax in mouse at 2.5 mg/kg, po to Cmax in mouse at 100 mg/kg, po; type: ADME, organism-based; conditions: in vivo
[11] = system: SU-DHL10; test: Antiproliferative activity against human SU-DHL10 cells; type: functional, cell-based
[12] = system: Mus musculus; test: Toxicity in J:Nu mouse assessed as induction of changes in critical clinical parameters at 60 mg/kg, po qd for 7 days followed by 120 mg/kg, po qd for 5 days from day 8 to 13; type: organism-based; conditions: in vivo; method in brief: as §2
[13] = AUC (0 to infinity) in J:Nu mouse plasma at 30 mg/kg, po qd for 7 days followed by 90 mg/kg, po qd for 5 days from day 8 to 13; type: ADME, organism-based; design: dose 30 mg/kg, route oral, time infinity; method in brief: as §1
[14] = system: Mus musculus; test: Toxicity in J:Nu mouse assessed as changes in organ weight at 60 mg/kg, po qd for 7 days followed by 120 mg/kg, po qd for 5 days from day 8 to 13 measured 48 hrs after post last dose by pathology analysis; type: organism-based; conditions: in vivo; method in brief: as §2
[15] = Protein binding in mouse plasma; type: ADME, cell-free; conditions: read-out: PPB (converted)
[16] = Dose normalized AUC (0 to infinity) in J:Nu mouse plasma at 60 mg/kg, po qd for 7 days followed by 120 mg/kg, po qd for 5 days from day 8 to 13; type: ADME, organism-based; conditions: in vivo; method in brief: as §1
[17] = Cmax in mouse at 50 mg/kg; type: ADME, organism-based; design: dose 50 mg/kg; conditions: in vivo
[18] = Plasma concentration (7 hrs) in J:Nu mouse at 30 mg/kg, po qd for 7 days measured on day 5; type: ADME, organism-based
Method in brief: (§3)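 J:Nu female mice, N = 4 per group, dosed orally once daily at 10, 30 or 60 mg/kg in 5% NMP, 10% PEG-400, 15% Solutol, 70% D5W. Blood was sampled every other day, alternating Cmax and predose draws. Plasma concentration was taken 7 h after dosing.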

[19] = AUC (0 to infinity) in po dosed mouse; type: ADME, organism-based; design: route oral, time infinity; conditions: in vivo
[20] = system: HCT-116; test: Antiproliferative activity against human HCT116 cells; type: functional, cell-based
[21] = Plasma concentration (7 hrs) in J:Nu mouse at 30 mg/kg, po qd for 7 days measured on day 1; type: ADME, organism-based; method in brief: as §3
[22] = Dose normalized Cmax in J:Nu mouse plasma at 60 mg/kg, po qd for 7 days followed by 120 mg/kg, po qd for 5 days from day 8 to 13; type: ADME, organism-based; conditions: in vivo; method in brief: as §1
[23] = MRT in mouse at 2.5 mg/kg, po; type: ADME, organism-based; conditions: in vivo
[24] = system: Mus musculus; test: Toxicity in J:Nu mouse assessed as organ damage at 60 mg/kg, po qd for 7 days followed by 120 mg/kg, po qd for 5 days from day 8 to 13 measured 48 hrs after post last dose by pathology analysis; type: organism-based; conditions: in vivo; method in brief: as §2
[25] = system: B cell; test: Antiproliferative activity against human primary B cells; type: cell-based
[26] = system: Mus musculus; test: Ratio of AUC (0 to infinity) in mouse at 2.5 mg/kg, po to Cmax in mouse at 50 mg/kg, po; type: ADME, organism-based; conditions: in vivo
[27] = Plasma concentration (7 hrs) in J:Nu mouse at 60 mg/kg, po qd for 7 days measured on day 1; type: ADME, organism-based; method in brief: as §3

Cc1nn(-c2nc(-c3ccc(Cl)c(Cl)c3)c(SC(C)C)s2)c(C(=O)O)c1-c1cc(Cl)cc(Cl)c1
MRT [1]: 10.1 h | EC50 [2]: 554 nM | clearance [3]: 0.8 mL/min/kg | Tmax [4]: 5 h | Ratio [5]: 10 | Cmax [6]: 128 µg/mL | Activity [7]: Non-Toxic | IC50 [8]: 320 nM | Cmax [9]: 29 µg/mL | Ratio [10]: 0.9 | IC50 [11]: 430 nM | Activity [12]: Non-Toxic | AUC(0-inf) [13]: 1490 µg·h/mL | Activity [14]: Non-Toxic | fraction unbound [15]: 0.008 | AUC/dose [16]: 12800 ng·kg·h/mL/mg | Cmax [17]: 138 µg/mL | concentration at 7 h [18]: 57.3 µg/mL | AUC(0-inf) [19]: 25.8 µg·h/mL | IC50 [20]: 600 nM | concentration at 7 h [21]: 63.6 µg/mL | Cmax/dose [22]: 1.0665 µg/mL | MRT [23]: 15.1 h | Activity [24]: Non-Toxic | IC50 [25]: > 40000 nM | Ratio [26]: 8.7 | concentration at 7 h [27]: 88.8 µg/mL
